Our source for the Ratio and Activity values is ChEMBL document CHEMBL3813690, “Synthesis and Th1-immunostimulatory activity of α-galactosylceramide analogues bearing a halogen-containing or selenium-containing acyl chain” (Bioorg Med Chem, 2016).

Common to all, as to format: cell-based
For experiment [1], the species on record is Mus musculus. The experiment can be described thus: Activity at CD1d in C57BL/6 mouse splenocytes assessed as ratio of IFN-gamma production to IL4 production at 100 nM after 48 hrs by ELISA. Summed up: (§1)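 Freshly prepared mouse splenocytes, washed three times by centrifugation in medium, counted in Türk's solution, seeded at 3 × 10⁵ cells/well in RPMI1640 with 10% FBS and 1% penicillin–streptomycin. Ligands dissolved in pyridine (1 mg/mL stock), diluted in medium to final 10, 30, 100, 300 and 1000 nM. Incubated 48 h at 37 °C; supernatant IFN-γ and IL-4 measured by ELISA. KRN7000 as positive control.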

The species entered for experiment [2] is Mus musculus. The experiment can be described thus: Activity at CD1d in C57BL/6 mouse splenocytes assessed as production of IFN-gamma at 100 nM after 48 hrs by ELISA relative to KRN7000. The method in brief: as §1
Experiment [3] is filed under the species Mus musculus. The experiment can be described thus: Activity at CD1d in C57BL/6 mouse splenocytes assessed as production of IL4 at 100 nM after 48 hrs by ELISA relative to KRN7000. Summed up:
as §1
For orientation: ELISA stands for enzyme-linked immunosorbent assay.

The species entered for experiment [4] is Mus musculus. The experiment can be described thus: Activity at CD1d in C57BL/6 mouse splenocytes assessed as production of IL4 at 10 to 1000 nM after 48 hrs by ELISA. Summed up: as §1
The species named for experiment [5] is Mus musculus. The experiment can be described thus: Activity at CD1d in C57BL/6 mouse splenocytes assessed as production of IFN-gamma at 10 to 1000 nM after 48 hrs by ELISA. The method in brief: as §1

The source made the active and inactive calls. No cut-off for these calls is given here.

On to `CCCCCCCCCCCCCC[C@@H](O)[C@@H](O)[C@H](CO[C@H]1O[C@H](CO)[C@H](O)[C@H](O)[C@H]1O)NC(=O)CCCCCCCCCCCCCCCCCCCCCCCCF`, for which the Ratio in the experiment filed under Mus musculus [1] was found to be 5. Moreover, the Activity was 104% in the experiment filed under Mus musculus [2] and 21% in the experiment listed under Mus musculus [3]. Moreover, the outcome in the experiment filed under Mus musculus [4] and in the experiment filed under Mus musculus [5] was Active.
With `CCCCCCCCCCCCCCCCCCCCCCCCCC(=O)N[C@@H](CO[C@H]1O[C@H](CO)[C@H](O)[C@H](O)[C@H]1O)[C@H](O)[C@H](O)CCCCCCCCCCCCCC`, the result in the experiment filed under Mus musculus [4] was Active.
Take `CCCCCCCCCCCCCC[C@@H](O)[C@@H](O)[C@H](CO[C@H]1O[C@H](CO)[C@H](O)[C@H](O)[C@H]1O)NC(=O)CCCCCCCCCCCCCCCCCCCCCCCCBr`: the Ratio in the experiment filed under Mus musculus [1] worked out at 4.4. Further, the results for the Activity in the experiment listed under Mus musculus [2] and in the experiment filed under Mus musculus [3] were 84% and 19%, respectively. Also, the outcome in the experiment filed under Mus musculus [4] and in the experiment filed under Mus musculus [5] was Active.
For the molecule `CCCCCCCCCCCCCC[C@@H](O)[C@@H](O)[C@H](CO[C@H]1O[C@H](CO)[C@H](O)[C@H](O)[C@H]1O)NC(=O)CCCCCCCCCCCCCCCC[Se]CCCCCCCC`, in the experiment listed under Mus musculus [1], the Ratio came out at 2.9. Moreover, the Activity was 103% in the experiment listed under Mus musculus [2] and 35% in the experiment filed under Mus musculus [3]. The result in the experiment listed under Mus musculus [4] and in the experiment listed under Mus musculus [5] was Active.
Take `CCCCCCCCCCCCCC[C@@H](O)[C@@H](O)[C@H](CO[C@H]1O[C@H](CO)[C@H](O)[C@H](O)[C@H]1O)NC(=O)CCCCCCCCCCCCCCCCCCCCCCCCCl`: the Ratio in the experiment filed under Mus musculus [1] was 3.8. For the same molecule, the results for the Activity in the experiment listed under Mus musculus [2] and in the experiment filed under Mus musculus [3] were 68% and 18%, respectively. For the same molecule, the outcome in the experiment filed under Mus musculus [4] and in the experiment listed under Mus musculus [5] was Active.
As to `CCCCCCCCCCCCCC[Se]CCCCCCCCCCC(=O)N[C@@H](CO[C@H]1O[C@H](CO)[C@H](O)[C@H](O)[C@H]1O)[C@H](O)[C@H](O)CCCCCCCCCCCCCC`, the Ratio in the experiment listed under Mus musculus [1] is 3.3. Besides, the values for the Activity in the experiment listed under Mus musculus [2] and in the experiment filed under Mus musculus [3] were 130% and 39%, respectively. Besides, the result in the experiment filed under Mus musculus [4] and in the experiment listed under Mus musculus [5] was Active.
